Data reported in ChEMBL document CHEMBL1130109, “Novel 99mTc aminobisthiolato/monothiolato "3 + 1" mixed ligand complexes: structure-activity relationships and preliminary in vivo validation as brain blood flow imaging agents” (J Med Chem, 1997).
Where “and” joins values, the source holds several entries; their conditions need not be identical. Equal entries are not always repeated. One block for each substance: values may come before it.

Legend:
Mus musculus [1] = species on record: Mus musculus; assay: Biodistribution in mice bladder plus excreted urine was determined; assay type: ADME, organism-based; conditions: in vivo
How it was run: (§1)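 Male Swiss Albino mice (19–34g, at least five per group) were injected in the tail vein with HPLC-purified 99mTc complex in 50% methanol (0.1 mL, 2–3 μCi). Killed by cardiectomy under slight ether anesthesia at 5, 10, 30 or 60 min. Organs were excised, weighed and γ-counted against standards of 1% injected dose, as % ID/organ. Bladder plus excreted urine was not weighed. Stomach and intestines were not emptied.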

Mus musculus [2] = species on record: Mus musculus; assay: Percentage biodistribution in mouse blood, 10 minutes post injection; assay type: ADME, organism-based; conditions: in vivo
How it was run: (§2)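 Mice (Swiss Albino males, 19–34g, ≥5/group) received tail-vein HPLC-purified 99mTc complex (0.1 mL, 2–3 μCi, 50% methanol) and were killed by cardiectomy under ether at set times. Blood % ID was computed from measured activity and sample weight, with blood taken as 7% of body weight, against 1%-dose standards.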

Mus musculus [3] = species on record: Mus musculus; assay: Percentage biodistribution in mouse blood, 30 minutes post injection; assay type: ADME, organism-based; conditions: in vivo, 0.5 h; how it was run: as §2
Mus musculus [4] = species on record: Mus musculus; assay: Percentage biodistribution in mouse blood, 5 minutes post injection; assay type: ADME, organism-based; conditions: in vivo; how it was run: as §2
Mus musculus [5] = species on record: Mus musculus; assay: Percentage biodistribution in mouse blood, 60 minutes post injection; assay type: ADME, organism-based; conditions: in vivo, 1 h; how it was run: as §2
Mus musculus [6] = species on record: Mus musculus; assay: Percentage biodistribution in mouse brain, 10 minutes post injection; assay type: ADME, organism-based; conditions: in vivo; how it was run: as §1
Mus musculus [7] = species on record: Mus musculus; assay: Percentage biodistribution in mouse brain, 30 minutes post injection; assay type: ADME, organism-based; conditions: in vivo, 0.5 h; how it was run: as §1
Mus musculus [8] = species on record: Mus musculus; assay: Percentage biodistribution in mouse brain, 5 minutes post injection; assay type: ADME, organism-based; conditions: in vivo; how it was run: as §1
Mus musculus [9] = species on record: Mus musculus; assay: Percentage biodistribution in mouse brain, 60 minutes post injection; assay type: ADME, organism-based; conditions: in vivo, 1 h; how it was run: as §1
Mus musculus [10] = species on record: Mus musculus; assay: Percentage biodistribution in mouse heart, 10 minutes post injection; assay type: ADME, organism-based; conditions: in vivo; how it was run: as §1
Mus musculus [11] = species on record: Mus musculus; assay: Percentage biodistribution in mouse heart, 30 minutes post injection; assay type: ADME, organism-based; conditions: in vivo, 0.5 h; how it was run: as §1
Mus musculus [12] = species on record: Mus musculus; assay: Percentage biodistribution in mouse heart, 5 minutes post injection; assay type: ADME, organism-based; conditions: in vivo; how it was run: as §1
Mus musculus [13] = species on record: Mus musculus; assay: Percentage biodistribution in mouse intestine, 10 minutes post injection; assay type: ADME, organism-based; conditions: in vivo; how it was run: as §1
Mus musculus [14] = species on record: Mus musculus; assay: Percentage biodistribution in mouse intestine, 30 minutes post injection; assay type: ADME, organism-based; conditions: in vivo, 0.5 h; how it was run: as §1
Mus musculus [15] = species on record: Mus musculus; assay: Percentage biodistribution in mouse intestine, 5 minutes post injection; assay type: ADME, organism-based; conditions: in vivo; how it was run: as §1
Mus musculus [16] = species on record: Mus musculus; assay: Percentage biodistribution in mouse intestine, 60 minutes post injection; assay type: ADME, organism-based; conditions: in vivo, 1 h; how it was run: as §1
Mus musculus [17] = species on record: Mus musculus; assay: Percentage biodistribution in mouse liver, 10 minutes post injection; assay type: ADME, organism-based; conditions: in vivo; how it was run: as §1
Mus musculus [18] = species on record: Mus musculus; assay: Percentage biodistribution in mouse liver, 30 minutes of post injection; assay type: ADME, organism-based; conditions: in vivo, 0.5 h; how it was run: as §1
Mus musculus [19] = species on record: Mus musculus; assay: Percentage biodistribution in mouse liver, 5 minutes post injection; assay type: ADME, organism-based; conditions: in vivo; how it was run: as §1
Mus musculus [20] = species on record: Mus musculus; assay: Biodistribution in mice liver at 60 minutes of post injection; assay type: ADME, organism-based; conditions: in vivo, 1 h; how it was run: as §1
Mus musculus [21] = species on record: Mus musculus; assay: Biodistribution in mice lungs at 10 min of post injection; assay type: ADME, organism-based, Lung; conditions: in vivo; how it was run: as §1
Mus musculus [22] = species on record: Mus musculus; assay: Percentage biodistribution in mouse lung, 30 minutes post injection; assay type: ADME, organism-based; conditions: in vivo, 0.5 h; how it was run: as §1
Mus musculus [23] = species on record: Mus musculus; assay: Percentage biodistribution in mousee lung, 5 minutes post injection; assay type: ADME, organism-based; conditions: in vivo; how it was run: as §1
Mus musculus [24] = species on record: Mus musculus; assay: Biodistribution in mice lungs at 60 min of post injection; assay type: ADME, organism-based, Lung; conditions: in vivo, 1 h; how it was run: as §1
Mus musculus [25] = species on record: Mus musculus; assay: Percentage biodistribution in mouse spleen; assay type: ADME, organism-based; conditions: in vivo; how it was run: as §1
Mus musculus [26] = species on record: Mus musculus; assay: Percentage biodistribution in mouse stomach; assay type: ADME, organism-based; conditions: in vivo; how it was run: as §1
[27] = Partition coefficient (logD7.4); assay type: physicochemical; conditions: octanol/water, pH 7.4
How it was run: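 HPLC-purified 99mTc complex (0.1 mL) was added to 2 mL each of 1-octanol and 0.125 M phosphate buffer, pH 7.4. The mix was vortexed and centrifuged at 5000 rpm for 5 min. Three 0.2 mL samples per layer were γ-counted. Mean cpm/mL of octanol was divided by that of buffer.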

Mus musculus [28] = species on record: Mus musculus; assay: Percentage biodistribution in mouse heart, 60 minutes post injection; assay type: ADME, organism-based; conditions: in vivo, 1 h; how it was run: as §1
[29] = Retention ratio is measured as the brain uptake (%ID/organ) at 30 min pi divided by the brain uptake at 5 min pi.; assay type: functional
How it was run: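 Brain % ID/organ in tail-vein-injected male Swiss Albino mice (0.1 mL, 2–3 μCi purified 99mTc complex in 50% methanol; γ-counted after cardiectomy under ether). Mean brain % ID/organ at 30 min pi was divided by the mean at 5 min pi.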

[30] = % ID/gram in brain divided by %ID/gram in blood at 10 minutes.; assay type: functional, tissue-based
How it was run: (§3)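 Male Swiss Albino mice (19–34g, at least five per group) got HPLC-purified 99mTc complex in 50% methanol, 0.1 mL, 2–3 μCi, by tail vein. They were killed by cardiectomy under light ether at 5, 10, 30 or 60 min. % ID/g (% ID/organ ÷ organ weight) of brain was divided by that of blood; blood assumed 7% of body weight.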

[31] = % ID/gram in brain divided by %ID/gram in blood at 5 minutes.; assay type: functional, tissue-based; how it was run: as §3
[32] = % ID/gram in brain divided by %ID/gram in blood at 60 minutes.; assay type: functional, tissue-based; how it was run: as §3

- ID/organ (Mus musculus [1]): 2.24% and 6.87%
- ID/organ (Mus musculus [2]): 1.53%
- ID/organ (Mus musculus [3]): 5.14% and 1.29%
- ID/organ (Mus musculus [4]): 6.09% and 2.02%
- ID/organ (Mus musculus [5]): 1.21%
- ID/organ (Mus musculus [6]): 2.47%
- ID/organ (Mus musculus [7]): 0.56% and 1.71%
- ID/organ (Mus musculus [8]): 2.26% and 3.01%
- ID/organ (Mus musculus [9]): 1.54%
- ID/organ (Mus musculus [10]): 0.46%
- ID/organ (Mus musculus [11]): 0.28% and 0.19%
- ID/organ (Mus musculus [12]): 0.81% and 0.74%
- ID/organ (Mus musculus [13]): 9.61%
- ID/organ (Mus musculus [14]): 21.19% and 18.99%
- ID/organ (Mus musculus [15]): 9.22% and 8.31%
- ID/organ (Mus musculus [16]): 33.7%
- ID/organ (Mus musculus [17]): 14.14%
- ID/organ (Mus musculus [18]): 27.33% and 25.58%
- ID/organ (Mus musculus [19]): 17.06% and 10.73%
- ID/organ (Mus musculus [20]): 35.12%
- ID/organ (Mus musculus [21]): 9.78%
- ID/organ (Mus musculus [22]): 3.49% and 3.09%
- ID/organ (Mus musculus [23]): 11.03% and 15.37%
- ID/organ (Mus musculus [24]): 1.79%
- ID/organ (Mus musculus [25]): 0.61% and 0.21%
- ID/organ (Mus musculus [26]): 2.43% and 2.34%
- logD [27]: 2.54 and 2.63
- ID/organ (Mus musculus [28]): 0.12%
Substance: [4-methoxythio)phenolato][N,N-bis(2-mercaptoethyl)-N',N'-diethylethylenediamine] oxotechnetium [listing 1 of 2 here]

Substance: [4-methoxythio)phenolato][N,N-bis(2-mercaptoethyl)-N',N'-diethylethylenediamine] oxotechnetium [listing 2 of 2 here]
- Retention ratio [29]: 0.25 and 0.57
- Ratio [30]: 4.71
- Ratio [31]: 1.7 and 4.43
- Ratio [32]: 4.23
